Reference: ChEMBL document CHEMBL1781963, “Discovery of novel hepatoselective HMG-CoA reductase inhibitors for treating hypercholesterolemia: a bench-to-bedside case study on tissue selective drug distribution” (Bioorg Med Chem Lett, 2011)

Experiments:
[1] = Cmax in human plasma at 10 mg administered as single dose; format: ADME, organism-based; parameters: dose 10 mg
Procedure, shortened: (§1)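 Phase 1 single ascending oral dose in healthy volunteers, about 5–6 subjects per dose. Total plasma drug Cmax and AUC(0-∞) were measured. Free-drug exposures were derived using plasma protein binding.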

[2] = Cmax in human plasma at 120 mg administered as single dose; format: ADME, organism-based; parameters: dose 120 mg; procedure, shortened: as §1
[3] = Cmax in human plasma at 240 mg administered as single dose; format: ADME, organism-based; parameters: dose 240 mg; procedure, shortened: as §1
Plasma [4] = assay: fAUC (0 to infinity) in human plasma at 320 mg administered as single dose; format: ADME, cell-free
Procedure, shortened: (§2)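 Phase 1 single ascending oral dose in healthy volunteers, with N per dose group. Total plasma Cmax and AUC(0-∞) were measured. Free-drug exposures were derived from these using plasma protein binding (human plasma fu measured at 0.5 μg/mL).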

Homo sapiens [5] = assay: Inhibition of HMG-CoA reductase in human assessed as decrease in AUC (0 to 24 hrs) of mevalonate level in plasma at 120 mg administered as single dose relative to control; format: functional
Homo sapiens [6] = assay: Inhibition of HMG-CoA reductase in human assessed as decrease in AUC (0 to 24 hrs) of mevalonate level in plasma at 320 mg administered as single dose relative to control; format: organism-based; conditions: in vivo
Homo sapiens [7] = assay: Inhibition of HMG-CoA reductase in human assessed as decrease in AUC (0 to 72 hrs) of mevalonate level in plasma at 3 mg administered as single dose relative to control; format: functional
Homo sapiens [8] = assay: Inhibition of HMG-CoA reductase in human assessed as decrease in AUC (0 to 72 hrs) of mevalonate level in plasma at 10 mg administered as single dose relative to control; format: functional
Homo sapiens [9] = assay: Inhibition of HMG-CoA reductase in human assessed as decrease in AUC (0 to 72 hrs) of mevalonate level in plasma at 120 mg administered as single dose relative to control; format: functional
Syrian golden hamster = assay: Inhibition of cholesterol synthesis in golden syrian hamster assessed as reduction of [14C]-cholesterol level at 10 mg/kg, po followed by 3 hrs after treated with 80 uCi, ip of [14C]-sodium acetate measured after 5 hrs by liquid scintillation counting relative to control; format: functional; conditions: Mesocricetus auratus
Procedure, shortened: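 Separate hamster groups dosed po at 10 mg/kg at t = 0 h. 14C sodium acetate ip at t = 3 h, blood 14C cholesterol at t = 5 h. Percent change vs untreated controls, n = 8/group.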

[10] = Terminal half life in human plasma at 240 mg administered as single dose; format: ADME, cell-free; conditions: read-out: beta t1/2 (converted)
[11] = Cmax in human plasma at 1 mg administered as single dose; format: ADME, organism-based; parameters: dose 1 mg; procedure, shortened: as §1
[12] = Cmax in human plasma at 5 mg administered as single dose; format: ADME, organism-based; parameters: dose 5 mg; procedure, shortened: as §1
[13] = Cmax in human plasma at 20 mg administered as single dose; format: ADME, organism-based; parameters: dose 20 mg; procedure, shortened: as §1
Plasma [14] = assay: fCmax in human plasma at 80 mg administered as single dose; format: ADME, cell-free; procedure, shortened: as §2
Plasma [15] = assay: fCmax in human plasma at 160 mg administered as single dose; format: ADME, cell-free; procedure, shortened: as §2
Plasma [16] = assay: fAUC (0 to infinity) in human plasma at 20 mg administered as single dose; format: ADME, cell-free; procedure, shortened: as §2
Homo sapiens [17] = assay: Inhibition of HMG-CoA reductase in human assessed as decrease in AUC (0 to 24 hrs) of mevalonate level in plasma at 160 mg administered as single dose relative to control; format: functional
Homo sapiens [18] = assay: Inhibition of HMG-CoA reductase in human assessed as decrease in AUC (0 to 72 hrs) of mevalonate level in plasma at 160 mg administered as single dose relative to control; format: functional
[19] = Terminal half life in human plasma at 5 mg administered as single dose; format: ADME, cell-free; conditions: read-out: beta t1/2 (converted)
Homo sapiens [20] = assay: Inhibition of HMG-CoA reductase in human assessed as decrease in AUC (0 to 24 hrs) of mevalonate level in plasma at 10 mg administered qd for 14 days relative to control; format: functional
Homo sapiens [21] = assay: Inhibition of HMG-CoA reductase in human assessed as decrease in LDL-cholesterol level in plasma at 10 mg administered qd for 14 days relative to control; format: functional

In the case of `O=C([O-])C[C@H](O)C[C@H](O)CCn1c(-c2ccc(F)cc2)nc(C(=O)NCc2cccc(F)c2)c1C1CC1.[Na+]`, the Cmax [1] is reported as 0.355 ng/mL, the Cmax [2] is reported as 3.31 ng/mL and the Cmax [3] is reported as 9.27 ng/mL. For the same molecule, the fAUC (Plasma [4]) was 10.4 ng·h/mL, the “inhibition (INH)” value (Homo sapiens [5]) was -46% and the “inhibition (INH)” value (Homo sapiens [6]) was -61%. For the same molecule, the “inhibition (INH)” value (Homo sapiens [7]) was -10%, the “inhibition (INH)” value (Homo sapiens [8]) was -13% and the “inhibition (INH)” value (Homo sapiens [9]) was -17%. It also gave an inhibition in vivo at 10 mg/kg (Syrian golden hamster) of -43% and a half-life [10] of 4.06 h.
`Cc1ccc(CNC(=O)c2nn(-c3ccc(F)cc3)c(CC[C@@H](O)C[C@@H](O)CC(=O)O)c2C(C)C)cc1` showed a Cmax [11] of 33.5 ng/mL, a Cmax [12] of 196 ng/mL and a Cmax [13] of 740 ng/mL. For the same molecule, the fCmax (Plasma [14]) was 228 ng/mL, the fCmax (Plasma [15]) was 347 ng/mL and the fAUC (Plasma [16]) was 98.4 ng·h/mL. For the same molecule, the “inhibition (INH)” value (Homo sapiens [17]) was -55%, the “inhibition (INH)” value (Homo sapiens [18]) was -24% and the half-life [19] was 4.54 h.
In the case of `CC(C)c1nc(N(C)S(C)(=O)=O)nc(-c2ccc(F)cc2)c1/C=C/[C@@H](O)C[C@@H](O)CC(=O)O` [ROSUVASTATIN], the “inhibition (INH)” value (Homo sapiens [20]) is reported as 29.9% and the “inhibition (INH)” value (Homo sapiens [21]) is reported as 41.3%.
